Broadly, the ED50 is the dose that gives a 50% effect, or the effect in half of the subjects. Broadly, the IC50 is the concentration at which inhibition is half-maximal. What is called inhibition is how much of the control response was suppressed. A lower inhibition goes with a weak effect.

In brackets after ≈: the same amount, converted by molar mass.

In data set [1] the test system is Staphylococcus aureus. Put plainly: Antibacterial activity against Staphylococcus aureus Smith assessed as growth inhibition by CLSI broth microdilution method. In kind it is functional. In a few lines:
(§1)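 MIC by CLSI broth microdilution in cation-adjusted Mueller-Hinton broth; S. pneumoniae medium supplemented with 5% lysed horse blood.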

The subject of a further data set is Haemophilus influenzae. Nature of the data set: Antibacterial activity against Haemophilus influenzae SR27914 clinical isolate assessed as growth inhibition by CLSI broth microdilution method. In kind it is functional. An outline of the steps:
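MIC by CLSI broth microdilution using Haemophilus test medium.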
In general terms: Dilution methods test growth across graded concentrations, often in twofold steps.

Data set [2] has as its system Staphylococcus aureus. Put plainly: Antibacterial activity against methicillin-resistant Staphylococcus aureus SR3637 infected in JCL/ICR mouse systemic infection model assessed as mortality administered as iv measured over 7 days. In kind it is functional. As to conditions: 168 h. In a few lines:
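Five-week-old male JCL/ICR mice (20–25 g), five per group. Infected intraperitoneally with 0.5 or 1.0 mL bacterial suspension (about 100× LD50). Intravenous dosing 1 h post-infection. Mortality followed 7 days; ED50 with 95% confidence limits by logit method.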

Another data set concerns the target Cytochrome P450 3A4 (Homo sapiens, UniProt P08684). Put plainly: Inhibition of human CYP3A4 assessed as terfenadine hydroxylation after 20 mins by LC/MS/MS analysis. It counts as ADME. An outline of the steps: (§2)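 Human liver microsomes (0.2 mg protein/mL) with 1 mM NADPH in 50 mM HEPES pH 7.4, 10 mM MgCl2, 0.1 mM EDTA. After centrifugation, supernatant metabolite measured by LC/MS/MS. Standard curve from authentic metabolite cocktail added to unincubated reaction mix.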

Another data set has as its system Moraxella catarrhalis. Put plainly: Antibacterial activity against Moraxella catarrhalis SR26840 clinical isolate assessed as growth inhibition by CLSI broth microdilution method. In kind it is functional. In a few lines:
as §1

A further data set concerns Enterococcus faecalis. Put plainly: Antibacterial activity against Enterococcus faecalis SR1004 clinical isolate assessed as growth inhibition by CLSI broth microdilution method. In kind it is functional. An outline of the steps: as §1
The subject of data set [3] is Staphylococcus aureus. Put plainly: Antibacterial activity against Staphylococcus aureus SR20549 clinical isolate assessed as growth inhibition by CLSI broth microdilution method. In kind it is functional. In a few lines:
as §1

Another data set concerns the target T1, MAO-A (Rattus norvegicus, UniProt P21396).
T1 sequence (P21396 whole entry): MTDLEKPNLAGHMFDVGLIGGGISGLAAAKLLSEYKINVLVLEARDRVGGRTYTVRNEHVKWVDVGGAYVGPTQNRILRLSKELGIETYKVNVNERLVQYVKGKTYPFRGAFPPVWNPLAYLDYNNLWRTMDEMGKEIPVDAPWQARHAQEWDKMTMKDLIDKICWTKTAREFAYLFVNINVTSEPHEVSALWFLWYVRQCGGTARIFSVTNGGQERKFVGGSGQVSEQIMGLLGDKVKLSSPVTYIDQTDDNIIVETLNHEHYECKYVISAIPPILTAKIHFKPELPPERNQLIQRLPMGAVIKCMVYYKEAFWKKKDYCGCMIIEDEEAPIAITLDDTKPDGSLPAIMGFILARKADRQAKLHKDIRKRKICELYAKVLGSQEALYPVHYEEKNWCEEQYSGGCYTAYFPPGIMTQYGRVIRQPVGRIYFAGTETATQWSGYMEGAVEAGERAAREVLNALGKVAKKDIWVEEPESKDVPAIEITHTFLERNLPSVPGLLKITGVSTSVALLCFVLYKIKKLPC
Put plainly: Inhibition of MAO-A in rat forebrain using [14C]5-HT as substrate at 30 uM incubated for 20 mins prior to substrate addition measured after 5 mins by liquid scintillation counting analysis relative to control. In kind it is tissue-based. As to conditions: probe [14C]5-HT.

Another data set deals with Cytochrome P450 2C9 (Homo sapiens, UniProt P11712). Nature of the data set: Inhibition of human CYP2C9 assessed as tolbutamide hydroxylation after 20 mins by LC/MS/MS analysis. It counts as ADME. An outline of the steps: as §2
Cytochrome P450 2C9, sequence (P11712 whole entry): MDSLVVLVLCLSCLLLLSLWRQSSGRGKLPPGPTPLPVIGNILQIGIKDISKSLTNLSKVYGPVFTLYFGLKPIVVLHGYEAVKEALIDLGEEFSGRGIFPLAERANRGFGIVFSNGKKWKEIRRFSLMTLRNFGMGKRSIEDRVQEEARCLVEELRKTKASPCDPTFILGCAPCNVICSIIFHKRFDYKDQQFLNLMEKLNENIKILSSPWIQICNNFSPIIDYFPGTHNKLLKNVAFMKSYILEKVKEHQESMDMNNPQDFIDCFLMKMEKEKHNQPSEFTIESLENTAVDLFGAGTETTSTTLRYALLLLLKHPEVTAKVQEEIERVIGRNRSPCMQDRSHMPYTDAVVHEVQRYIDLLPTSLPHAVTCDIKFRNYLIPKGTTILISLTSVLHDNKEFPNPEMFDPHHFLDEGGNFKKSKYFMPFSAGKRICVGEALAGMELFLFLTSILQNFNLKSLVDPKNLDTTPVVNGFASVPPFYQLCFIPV
Data set [4] deals with Staphylococcus aureus. Nature of the data set: Antibacterial activity against methicillin-resistant Staphylococcus aureus SR3637 assessed as growth inhibition by CLSI broth microdilution method. It counts as functional. An outline of the steps: (§3)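 MIC by CLSI broth microdilution in cation-adjusted Mueller-Hinton broth. Lowest concentration inhibiting growth taken as MIC.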

A further data set deals with T2, Cytochrome P450 1A2 (Homo sapiens, UniProt P05177).
T2 sequence (P05177 whole entry): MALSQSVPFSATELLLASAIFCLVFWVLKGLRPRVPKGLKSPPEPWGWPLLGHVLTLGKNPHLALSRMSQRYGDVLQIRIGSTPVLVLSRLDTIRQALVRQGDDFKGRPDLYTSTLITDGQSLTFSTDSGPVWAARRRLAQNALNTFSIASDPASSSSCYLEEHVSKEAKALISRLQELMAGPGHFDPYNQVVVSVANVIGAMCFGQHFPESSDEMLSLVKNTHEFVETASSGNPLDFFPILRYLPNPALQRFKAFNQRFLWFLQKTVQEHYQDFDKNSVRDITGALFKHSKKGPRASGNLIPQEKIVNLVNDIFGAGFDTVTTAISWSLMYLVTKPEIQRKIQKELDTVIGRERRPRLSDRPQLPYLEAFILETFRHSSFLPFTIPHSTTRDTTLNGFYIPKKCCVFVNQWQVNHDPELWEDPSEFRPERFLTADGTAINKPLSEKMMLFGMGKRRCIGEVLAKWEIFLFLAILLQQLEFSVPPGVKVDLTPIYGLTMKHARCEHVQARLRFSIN
Put plainly: Inhibition of human CYP1A2 assessed as ethoxyresorufin O-deethylation after 20 mins by fluorescence plate reader analysis. In kind it is ADME. An outline of the steps: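 Human liver microsomes (0.2 mg protein/mL) with 1 mM NADPH in 50 mM HEPES pH 7.4, 10 mM MgCl2, 0.1 mM EDTA. After centrifugation, supernatant read on a fluorescence plate reader. Standard curve from authentic metabolite added to unincubated reaction mix.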

The subject of the next data set is Streptococcus pneumoniae. Put plainly: Antibacterial activity against Streptococcus pneumoniae SR26207 clinical isolate assessed as growth inhibition by CLSI broth microdilution method. It counts as functional. An outline of the steps: as §1
The subject of another data set is Enterococcus faecium. Put plainly: Antibacterial activity against Enterococcus faecium SR7940 clinical isolate assessed as growth inhibition by CLSI broth microdilution method. It counts as functional. In a few lines:
as §1

Data set [5] concerns Staphylococcus aureus. Put plainly: Antibacterial activity against linezolid-resistant Staphylococcus aureus NRS271 assessed as growth inhibition by CLSI broth microdilution method. In kind it is functional. An outline of the steps: as §3
The target in another data set is Cytochrome P450 2D6 (Homo sapiens, UniProt P10635). Put plainly: Inhibition of human CYP2D6 assessed as dextromethorphan O-demethylation after 20 mins by LC/MS/MS analysis. It counts as ADME. In a few lines: as §2
Cytochrome P450 2D6, sequence (P10635 whole entry): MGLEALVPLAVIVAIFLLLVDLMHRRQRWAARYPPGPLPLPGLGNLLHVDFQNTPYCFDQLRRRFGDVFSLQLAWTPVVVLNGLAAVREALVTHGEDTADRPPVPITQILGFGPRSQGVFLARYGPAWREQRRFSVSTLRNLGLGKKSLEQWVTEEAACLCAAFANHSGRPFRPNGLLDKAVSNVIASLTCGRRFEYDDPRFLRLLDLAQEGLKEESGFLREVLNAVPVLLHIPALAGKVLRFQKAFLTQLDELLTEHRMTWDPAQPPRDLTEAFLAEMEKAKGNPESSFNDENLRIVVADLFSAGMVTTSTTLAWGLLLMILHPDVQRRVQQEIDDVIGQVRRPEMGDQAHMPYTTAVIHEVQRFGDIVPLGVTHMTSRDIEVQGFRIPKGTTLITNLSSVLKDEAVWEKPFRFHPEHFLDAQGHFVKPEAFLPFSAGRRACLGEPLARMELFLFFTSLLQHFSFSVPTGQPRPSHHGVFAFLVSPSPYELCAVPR
The target in the next data set is T3, MAO-B (Rattus norvegicus, UniProt P19643).
T3 sequence (P19643 whole entry): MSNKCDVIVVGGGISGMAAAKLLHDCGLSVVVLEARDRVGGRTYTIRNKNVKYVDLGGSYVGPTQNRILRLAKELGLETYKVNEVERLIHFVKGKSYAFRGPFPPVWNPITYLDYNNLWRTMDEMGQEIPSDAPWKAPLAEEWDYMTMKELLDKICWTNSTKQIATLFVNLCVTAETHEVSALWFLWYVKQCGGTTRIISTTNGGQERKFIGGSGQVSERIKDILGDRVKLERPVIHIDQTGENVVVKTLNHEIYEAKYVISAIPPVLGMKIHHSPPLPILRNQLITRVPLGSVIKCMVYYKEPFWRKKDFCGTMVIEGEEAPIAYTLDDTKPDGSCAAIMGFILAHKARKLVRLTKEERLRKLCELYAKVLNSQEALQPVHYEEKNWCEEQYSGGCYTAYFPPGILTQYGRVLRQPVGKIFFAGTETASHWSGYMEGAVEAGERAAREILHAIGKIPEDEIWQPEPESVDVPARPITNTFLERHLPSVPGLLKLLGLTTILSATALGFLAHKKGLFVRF
Nature of the data set: Inhibition of MAO-B in rat forebrain using [14C]PEA as substrate at 30 uM incubated for 20 mins prior to substrate addition measured after 10 mins by liquid scintillation counting analysis relative to control. In kind it is tissue-based. The note with it: probe [14C]PEA.

In data set [6] the test system is Staphylococcus aureus. Put plainly: Antibacterial activity against methicillin-resistant Staphylococcus aureus SR3637 infected in JCL/ICR mouse systemic infection model assessed as mortality administered as po measured over 7 days. It counts as functional. As to conditions: 168 h. An outline of the steps: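 Five-week-old male JCL/ICR mice (20–25 g), five per group. Infected intraperitoneally with 0.5 or 1.0 mL bacterial suspension (about 100× LD50). Oral dosing 1 h post-infection. Mortality followed 7 days; ED50 with 95% confidence limits by logit method.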

Cytochrome P450 3A4, sequence (P08684 whole entry): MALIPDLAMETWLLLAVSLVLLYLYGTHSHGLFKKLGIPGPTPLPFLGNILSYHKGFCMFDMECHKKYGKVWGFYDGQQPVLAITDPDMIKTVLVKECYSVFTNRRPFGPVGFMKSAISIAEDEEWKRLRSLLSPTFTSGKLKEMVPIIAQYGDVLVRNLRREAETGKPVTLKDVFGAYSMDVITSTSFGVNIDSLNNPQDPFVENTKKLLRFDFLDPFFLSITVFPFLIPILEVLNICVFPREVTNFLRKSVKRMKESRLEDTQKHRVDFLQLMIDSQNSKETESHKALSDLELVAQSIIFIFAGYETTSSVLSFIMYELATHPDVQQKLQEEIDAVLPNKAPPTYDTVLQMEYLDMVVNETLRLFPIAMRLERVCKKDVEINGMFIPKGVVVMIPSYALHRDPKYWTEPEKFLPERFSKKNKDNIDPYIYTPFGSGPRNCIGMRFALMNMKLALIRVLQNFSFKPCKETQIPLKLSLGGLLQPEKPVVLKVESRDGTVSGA

`CC(=O)NC[C@H]1CN(c2ccc(N3CCN(C(=O)CO)CC3)c(F)c2)C(=O)O1` [EPEREZOLID]: the MIC in the data set on Staphylococcus aureus [1] is 1 µg/mL (≈ 2.54 µM); with Haemophilus influenzae, 4 µg/mL (≈ 10.1 µM); with Moraxella catarrhalis, 8 µg/mL (≈ 20.3 µM); with Enterococcus faecalis it was 1 µg/mL (≈ 2.54 µM); in the data set on Staphylococcus aureus [3] it was 1 µg/mL (≈ 2.54 µM); with Staphylococcus aureus [4] it was 1 µg/mL (≈ 2.54 µM). Further, the MIC with Streptococcus pneumoniae turned out to be 0.125 µg/mL (≈ 0.317 µM); with Enterococcus faecium, 2 µg/mL (≈ 5.07 µM); in the data set on Staphylococcus aureus [5], 32 µg/mL (≈ 81.1 µM). Moreover, the results for the ED50 in the data set with Staphylococcus aureus [2] and in the data set on Staphylococcus aureus [6] were 1.85 mg/kg and 4.76 mg/kg, respectively. Further, the IC50 on Cytochrome P450 3A4, at Cytochrome P450 2C9, at Cytochrome P450 1A2 and on Cytochrome P450 2D6 was over 20 µM throughout. On MAO-A, this compound came in with an inhibition at 5 min, 30 µM of 53.6%. For the same compound, on MAO-B, the inhibition at 10 min, 30 µM is 20.2%.
`CC(=O)NC[C@H]1CN(c2ccc(N3CCOCC3)c(F)c2)C(=O)O1` [LINEZOLID]: the MIC in the data set on Haemophilus influenzae worked out at 16 µg/mL (≈ 47.4 µM); in the data set on Moraxella catarrhalis, 8 µg/mL (≈ 23.7 µM); in the data set on Enterococcus faecium, 2 µg/mL (≈ 5.93 µM); in the data set on Staphylococcus aureus [5], 32 µg/mL (≈ 94.9 µM). For the same compound, the figures for the ED50 in the data set on Staphylococcus aureus [2] and in the data set on Staphylococcus aureus [6] were 1.73 mg/kg and 2.02 mg/kg, respectively. The half-inhibitory concentration (IC50) on Cytochrome P450 3A4, on Cytochrome P450 2C9, at Cytochrome P450 1A2 and at Cytochrome P450 2D6 was over 20 µM throughout. For the same compound, the inhibition at 5 min, 30 µM against MAO-A was found to be 61.3%. Moreover, on MAO-B, the inhibition at 10 min, 30 µM was 70.4%.

Source of the values: ChEMBL document CHEMBL2375276, “Antibacterial oxazolidinone analogues having a N-hydroxyacetyl-substituted seven-membered [1,2,5]triazepane or [1,2,5]oxadiazepane C-ring unit” (Eur J Med Chem, 2013).
